Data published in ChEMBL document CHEMBL1154726, “Exploring the effect of 2,3,4-trimethoxy-phenyl moiety as a component of indolephenstatins” (Eur J Med Chem, 2010).

Legend:
HT-29 = assay: Cytotoxicity against human HT-29 cells after 72 hrs by XTT assay; type: functional, cell-based; settings: HT-29, 72 h
HeLa = assay: Cytotoxicity against human HeLa cells after 72 hrs by XTT assay; type: functional, cell-based
HL-60 = assay: Cytotoxicity against human HL60 cells after 72 hrs by XTT assay; type: functional, cell-based; settings: HL-60, 72 h
In short: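 XTT proliferation assay. Adherent cells were seeded and left 24 h at 37 °C in humidified 5% CO2/95% air to attach. HL-60 cells were seeded at 3 × 10³ cells/well. Cells were exposed to a range of compound concentrations for 72 h under the same atmosphere, then incubated a further 4 h. Formazan was read at 490 nm against a 655 nm reference. IC50 is the concentration giving 50% inhibition of proliferation.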

A549 = assay: Cytotoxicity against human A549 cells after 72 hrs by XTT assay; type: functional, cell-based; settings: A549, 72 h
Bos taurus [1] = species on record: Bos taurus; assay: Inhibition of calf brain tubulin polymerization at 20 uM after 20 mins
In short: (§1)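 Single-concentration screen of tubulin assembly using calf brain MTP at 1.0 mg/mL in 0.1 M MES, 1 mM EGTA, 1 mM MgCl2, 1 mM β-ME, 1.5 mM GTP, pH 6.7, 4% DMSO, with a no-ligand control. Samples were preincubated 30 min at 20 °C and 10 min on ice, then warmed from 4 °C to 37 °C.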

[2] = Inhibition of calf brain tubulin polymerization after 20 mins; parameters: species or system Bos taurus
In short: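 Microtubule protein was purified from calf brain by two cycles of temperature-dependent assembly/disassembly. Assay mix: 1.0 mg/mL MTP in 0.1 M MES, 1 mM EGTA, 1 mM MgCl2, 1 mM β-ME, 1.5 mM GTP, pH 6.7, 4% DMSO, with a no-ligand control. Samples were preincubated 30 min at 20 °C, chilled 10 min on ice, then assembled by a shift from 4 °C to 37 °C and followed by turbidity. IC50 at 20 min came from exponential fits of TPI% versus concentration, with ≥2 independent experiments on different MTP preparations.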

Bos taurus [3] = species on record: Bos taurus; assay: Inhibition of calf brain tubulin polymerization at 40 uM after 20 mins
In short: as §1, with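 “°C. Percent inhibition of the turbidity increase was taken after 20 min.” for “°C.”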

Bos taurus [4] = species on record: Bos taurus; assay: Inhibition of calf brain tubulin polymerization at 30 uM after 20 mins
In short: as §1, with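 “°C. Percent inhibition of the turbidity increase was taken after 20 min.” for “°C.”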

Row | inhibition (Bos taurus [1]) [%] | IC50 [2] [nM] | inhibition (Bos taurus [3]) [%] | inhibition (Bos taurus [4]) [%] | Structure (SMILES) | IC50 (HT-29) [nM] | IC50 (HeLa) [nM] | IC50 (HL-60) [nM] | IC50 (A549) [nM]
1 | -0 |  |  |  | CN/N=C(/c1ccc2c(ccn2C)c1)c1ccc(OC)c(OC)c1OC | 2000 | 1000 | 1000 | > 10000
2 |  | 6900 | 98 |  | COc1cc(C(=O)c2ccc3c(ccn3C)c2)cc(OC)c1OC |  |  |  | 
3 | 29 |  |  |  | CCn1ccc2cc(/C(=N/OC(C)=O)c3ccc(OC)c(OC)c3OC)ccc21 |  |  |  | 
4 |  | 43100 |  | 52 | CCn1ccc2cc(/C(=N/O)c3ccc(OC)c(OC)c3OC)ccc21 | 2000 | 2000 | 2000 | > 10000
5 | 9 |  |  |  | COc1ccc(C(O)c2ccc3c(ccn3C)c2)c(OC)c1OC (configuration not stated) |  | 2400 |  | > 10000
6 | 47 | 5600 |  |  | CCn1ccc2cc(C(=O)c3ccc(OC)c(OC)c3OC)ccc21 | 2000 | 420 | 5000 | > 10000
7 | -0 |  |  |  | CCn1ccc2cc(C(O)c3ccc(OC)c(OC)c3OC)ccc21 (configuration not stated) | > 10000 | < 1000 | > 10000 | > 10000
8 |  |  |  | 17 | CCn1ccc2cc(/C(=N\NC)c3ccc(OC)c(OC)c3OC)ccc21 | 1200 | 290 |  | 1900
9 | 19 |  |  |  | COc1ccc(C(=O)c2ccc(OC)c(OC)c2OC)cc1O |  |  |  | 
10 |  | 9000 |  | 82 | COc1ccc(/C(=N\O)c2ccc3c(ccn3C)c2)c(OC)c1OC | 270 | 76 |  | 1000
11 | 5 |  |  |  | CCn1ccc2cc(/C(=N/NC(C)=O)c3ccc(OC)c(OC)c3OC)ccc21 |  |  |  | 
12 | 22 |  |  |  | COc1ccc(/C(=N\NC(C)=O)c2ccc3c(ccn3C)c2)c(OC)c1OC | 2000 | 1000 | 2000 | > 10000
13 | 97 | 2500 |  |  | COc1ccc(C(=O)c2cc(OC)c(OC)c(OC)c2)cc1O [PHENSTATIN] |  |  | 30 | 
14 | 12 |  |  |  | CCn1ccc2cc(/C(=N/N)c3ccc(OC)c(OC)c3OC)ccc21 | > 10000 |  | 2000 | > 10000
15 |  |  |  | 20 | COc1ccc(/C(=N\OC(C)=O)c2ccc3c(ccn3C)c2)c(OC)c1OC | 1500 | 1000 | 580 | > 10000
16 | 25 |  |  |  | COc1ccc(/C(=N\N)c2ccc3c(ccn3C)c2)c(OC)c1OC | 2000 | 2000 | 2000 | > 10000
17 | 98 | 400 |  |  | COc1ccc(C(=O)c2ccc3c(ccn3C)c2)c(OC)c1OC | 21 | 17 |  | 510

Row | Structure (SMILES) | inhibition (Bos taurus [1]) [%] | IC50 [2] [nM] | inhibition (Bos taurus [3]) [%] | inhibition (Bos taurus [4]) [%] | IC50 (HT-29) [nM] | IC50 (HeLa) [nM] | IC50 (HL-60) [nM] | IC50 (A549) [nM]
18 | COc1ccc(/C=C\c2cc(OC)c(OC)c(OC)c2)cc1O [COMBRETASTATIN A4] |  | 3000 |  |  |  |  |  | 
